# Measured values: ChEMBL document CHEMBL3763060, “Synthesis and evaluation of analogs of the phenylpyridazinone NPD-001 as potent trypanosomal TbrPDEB1 phosphodiesterase inhibitors and in vitro trypanocidals” (Bioorg Med Chem, 2016)
# Molecular target: T1, Class 1 phosphodiesterase PDEB1 (Trypanosoma brucei, UniProt Q8WQX9)
# T1 sequence (Q8WQX9 whole entry): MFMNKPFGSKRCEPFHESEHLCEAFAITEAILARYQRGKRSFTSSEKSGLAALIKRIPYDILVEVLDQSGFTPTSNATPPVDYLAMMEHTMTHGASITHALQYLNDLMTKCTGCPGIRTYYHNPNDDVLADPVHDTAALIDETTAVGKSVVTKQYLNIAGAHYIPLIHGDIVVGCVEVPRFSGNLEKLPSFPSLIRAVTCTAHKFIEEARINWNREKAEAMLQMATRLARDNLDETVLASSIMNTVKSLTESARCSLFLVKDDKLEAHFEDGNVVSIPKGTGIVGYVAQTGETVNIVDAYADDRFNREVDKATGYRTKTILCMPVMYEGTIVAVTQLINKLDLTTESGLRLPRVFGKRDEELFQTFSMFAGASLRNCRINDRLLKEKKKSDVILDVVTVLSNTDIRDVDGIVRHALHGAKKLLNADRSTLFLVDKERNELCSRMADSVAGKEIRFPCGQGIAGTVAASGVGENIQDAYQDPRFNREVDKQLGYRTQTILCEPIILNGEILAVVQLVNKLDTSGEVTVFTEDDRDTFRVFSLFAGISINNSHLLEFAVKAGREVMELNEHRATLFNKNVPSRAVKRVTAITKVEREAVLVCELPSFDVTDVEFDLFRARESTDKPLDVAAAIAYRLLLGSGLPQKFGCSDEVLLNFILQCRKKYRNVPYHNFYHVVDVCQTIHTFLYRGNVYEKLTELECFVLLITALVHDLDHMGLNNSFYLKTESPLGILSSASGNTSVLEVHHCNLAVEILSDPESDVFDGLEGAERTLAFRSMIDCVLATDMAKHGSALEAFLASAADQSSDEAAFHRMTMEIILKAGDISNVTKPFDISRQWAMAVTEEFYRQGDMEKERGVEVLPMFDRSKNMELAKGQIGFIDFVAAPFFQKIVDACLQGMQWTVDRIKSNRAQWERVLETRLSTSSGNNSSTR
# Assay: Inhibition of recombinant Trypanosoma brucei PDEB1 using [3H]-cAMP as substrate after 15 mins by scintillation proximity assay
# Details: not given
# In short: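 Inhibition of TbrPDEB1-mediated [³H]-cAMP hydrolysis was read by scintillation proximity assay. Each analog was run in at least two independent experiments.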
row,Compound,IC50
1,COc1ccc(C2=NN(C3CCCCCC3)C(=O)CC2)cc1OC,10000 nM
2,COc1ccc(-c2nn(C3CCCCCC3)c(=O)c3ccccc23)cc1OC,> 10000 nM
3,COc1ccc(C2=NN(C3CCCCCC3)C(=O)[C@@H]3CC=CC[C@H]23)cc1OCCCCOc1ccc(-c2nnnn2C)cc1 (racemic),10 nM
4,COc1ccc(C2=NN(C3CCCCCC3)C(=O)[C@@H]3CC=CC[C@H]23)cc1OCCCCOc1ccc(C(=O)O)cc1 (racemic),316 nM
5,COCCOc1cc(C2=NN(C3CCCCCC3)C(=O)[C@@H]3CC=CC[C@H]23)ccc1OC (racemic),79.4 nM
6,COc1ccc(C2=NN(C3CCCCCC3)C(=O)[C@@H]3CC=CC[C@H]23)cc1OC (racemic),316 nM
7,COc1ccc(C2=NN(C3CCCCCC3)C(=O)[C@@H]3CCCC[C@H]23)cc1OC (racemic),1580 nM
8,COc1ccc(C2=NN(C3CCCCCC3)C(=O)[C@@H]3CC=CC[C@H]23)cc1 (racemic),3980 nM
9,COc1ccc(C2=NN(C3CCCCCC3)C(=O)[C@@H]3CC=CC[C@H]23)cc1OCCCCn1cnc2ncncc21 (racemic),15.8 nM
10,COc1ccc(C2=NN(C(C)C)C(=O)[C@@H]3CCCC[C@H]23)cc1OC (racemic),2000 nM
11,COc1cccc(C2=NN(C3CCCCCC3)C(=O)[C@@H]3CC=CC[C@H]23)c1 (racemic),100000 nM

# Tested on: Trypanosoma brucei brucei
# Assay: Antitrypanosomal activity against suramin-sensitive Trypanosoma brucei brucei Squib427 assessed as inhibition of parasite growth
# Format: functional, organism-based
# Details: not given
# In short: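 Bloodstream-form trypomastigotes of Squib-427 were grown at 37 °C and 5% CO₂ in Hirumi-9 medium with 10% FCS. Compounds came from 20 mM DMSO stocks, pre-diluted 2- or 4-fold serially in DMSO, then diluted in demineralized water; final DMSO was <1%. Results were reported as −logEC₅₀ with n = 2.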
row,Compound,EC50
1,COc1ccc(C2=NN(C3CCCCCC3)C(=O)[C@@H]3CC=CC[C@H]23)cc1OCCCCOc1ccc(-c2nnnn2C)cc1 (racemic),501 nM
2,COCCOc1cc(C2=NN(C3CCCCCC3)C(=O)[C@@H]3CC=CC[C@H]23)ccc1OC (racemic),794 nM
3,COc1ccc(C2=NN(C3CCCCCC3)C(=O)[C@@H]3CC=CC[C@H]23)cc1OCCCCn1cnc2ncncc21 (racemic),200 nM

# Molecular target: 3',5'-cyclic-AMP phosphodiesterase 4B (Homo sapiens, UniProt Q07343)
# Sequence (Q07343 whole entry): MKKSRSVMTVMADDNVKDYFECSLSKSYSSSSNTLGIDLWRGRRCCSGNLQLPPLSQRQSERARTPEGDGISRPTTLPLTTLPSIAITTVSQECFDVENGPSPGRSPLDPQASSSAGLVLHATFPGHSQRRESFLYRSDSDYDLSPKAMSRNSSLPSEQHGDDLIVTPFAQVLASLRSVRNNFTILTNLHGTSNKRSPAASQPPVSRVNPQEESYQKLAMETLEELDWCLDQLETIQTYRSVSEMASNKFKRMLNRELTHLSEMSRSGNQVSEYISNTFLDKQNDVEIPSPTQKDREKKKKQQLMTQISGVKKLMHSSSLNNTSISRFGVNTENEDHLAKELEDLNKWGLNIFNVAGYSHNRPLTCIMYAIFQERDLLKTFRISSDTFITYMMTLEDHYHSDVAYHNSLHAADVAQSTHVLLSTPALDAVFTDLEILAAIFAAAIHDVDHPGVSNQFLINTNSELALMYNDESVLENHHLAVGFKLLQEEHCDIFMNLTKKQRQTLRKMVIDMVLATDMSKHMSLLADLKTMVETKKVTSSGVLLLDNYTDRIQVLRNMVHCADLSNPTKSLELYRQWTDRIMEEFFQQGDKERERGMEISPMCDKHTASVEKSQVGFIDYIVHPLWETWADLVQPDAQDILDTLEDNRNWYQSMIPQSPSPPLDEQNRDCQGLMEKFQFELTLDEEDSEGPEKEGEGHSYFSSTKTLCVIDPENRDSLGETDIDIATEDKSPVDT
# Assay: Inhibition of full length human recombinant PDE4B1 using [3H]-cAMP as substrate by scintillation proximity assay
# Details: not given
row,Compound,IC50
1,COc1ccc(C2=NN(C3CCCCCC3)C(=O)[C@@H]3CC=CC[C@H]23)cc1OCCCCOc1ccc(-c2nnnn2C)cc1 (racemic),0.631 nM
2,COc1ccc(C2=NN(C3CCCCCC3)C(=O)[C@@H]3CC=CC[C@H]23)cc1OCCCCOc1ccc(C(=O)O)cc1 (racemic),0.316 nM
3,COc1ccc(C2=NN(C3CCCCCC3)C(=O)[C@@H]3CC=CC[C@H]23)cc1OC (racemic),0.631 nM
4,COc1ccc(C2=NN(C3CCCCCC3)C(=O)[C@@H]3CC=CC[C@H]23)cc1OCCCCn1cnc2ncncc21 (racemic),1.58 nM

# Tested on: not listed separately
# Assay: Cytotoxicity against human MRC5 cells assessed as growth inhibition
# Format: cell-based
# Details: not given
# In short: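 MRC-5 fibroblasts were grown at 37 °C and 5% CO₂ in Hirumi-9 medium with 10% FCS. Compounds came from 20 mM DMSO stocks, serially pre-diluted 2- or 4-fold in DMSO, then in demineralized water; final DMSO was <1%. Results were reported as −logCC₅₀ with n = 2.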
row,Compound,CC50
1,COc1ccc(C2=NN(C3CCCCCC3)C(=O)[C@@H]3CC=CC[C@H]23)cc1OCCCCOc1ccc(-c2nnnn2C)cc1 (racemic),> 63100 nM
2,COCCOc1cc(C2=NN(C3CCCCCC3)C(=O)[C@@H]3CC=CC[C@H]23)ccc1OC (racemic),25100 nM
3,COc1ccc(C2=NN(C3CCCCCC3)C(=O)[C@@H]3CC=CC[C@H]23)cc1OCCCCn1cnc2ncncc21 (racemic),39800 nM

# Tested on: not listed separately
# Assay: Solubility of compound in 0.05 M phosphate buffer at pH 7.4
# Format: physicochemical
# Details: not given
row,Compound,solubility
1,COc1ccc(C2=NN(C3CCCCCC3)C(=O)[C@@H]3CC=CC[C@H]23)cc1OCCCCOc1ccc(-c2nnnn2C)cc1 (racemic),< 2 µM

# Tested on: not listed separately
# Assay: Selectivity index, ratio of CC50 for human MRC5 cells to EC50 for suramin-sensitive Trypanosoma brucei brucei Squib427
# Format: toxicity, cell-based
# Details: read-out: Ratio CC50/EC50
# In short: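 The index was calculated as CC₅₀ in MRC-5 fibroblasts divided by EC₅₀ against T. b. brucei. Both came from parallel assays in Hirumi-9 medium with 10% FCS at 37 °C and 5% CO₂, each n = 2.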
row,Compound,selectivity ratio
1,COc1ccc(C2=NN(C3CCCCCC3)C(=O)[C@@H]3CC=CC[C@H]23)cc1OCCCCOc1ccc(-c2nnnn2C)cc1 (racemic),> 125
2,COCCOc1cc(C2=NN(C3CCCCCC3)C(=O)[C@@H]3CC=CC[C@H]23)ccc1OC (racemic),32
3,COc1ccc(C2=NN(C3CCCCCC3)C(=O)[C@@H]3CC=CC[C@H]23)cc1OCCCCn1cnc2ncncc21 (racemic),200

# Tested on: not listed separately
# Assay: Selectivity ratio of IC50 for Trypanosoma brucei recombinant PDEB1 to IC50 for full length human recombinant PDE4B1
# Details: not given
row,Compound,Ratio IC50
1,COc1ccc(C2=NN(C3CCCCCC3)C(=O)[C@@H]3CC=CC[C@H]23)cc1OCCCCOc1ccc(-c2nnnn2C)cc1 (racemic),16
2,COc1ccc(C2=NN(C3CCCCCC3)C(=O)[C@@H]3CC=CC[C@H]23)cc1OCCCCOc1ccc(C(=O)O)cc1 (racemic),1000
3,COc1ccc(C2=NN(C3CCCCCC3)C(=O)[C@@H]3CC=CC[C@H]23)cc1OC (racemic),501
4,COc1ccc(C2=NN(C3CCCCCC3)C(=O)[C@@H]3CC=CC[C@H]23)cc1OCCCCn1cnc2ncncc21 (racemic),10
